SMILES strings stand for the structures. Calls of active or inactive are those of the source. The calls are words filed in the database; no cut-off is given here.

Data set [1] relates to MIA PaCa-2. Kind of data set: Inhibition of colony formation in human MIA PaCa-2 cells at 0.4 to 0.8 uM measured after 7 to 9 days in presence of necroptosis inhibitor necrostatin-1 by crystal violet staining based assay. In kind it is functional, cell-based. Conditions: dose microM 0.4-0.8, time day 7-9. The procedure, abridged: (§1)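 Cells seeded overnight in 96-well plates at 300 cells/well (MIA PaCa-2) or 600 cells/well (BxPC-3), in RPMI 1640 with 10% FBS. Inhibitor added 1 h before compound, then continuous exposure for 7–9 days until control wells were 80–90% confluent. Stained with 0.05% crystal violet for 30 min, imaged after overnight drying and quantified.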

Data set [2] has as its system MIA PaCa-2. Briefly: Down regulation of PNPT1 expression in human MIA PaCa-2 cells at 3 times IC50 measured after 4 hrs in presence of NQO1 inhibitor dicoumarol by proteomics analysis. In kind it is functional, cell-based.
Data set [3] relates to MIA PaCa-2. Briefly: Synergistic inhibition of colony formation in human MIA PaCa-2 cells at 0.25 to 0.5 uM measured after 24 hrs in presence of napabucasin by crystal violet staining based assay. In kind it is functional, cell-based. Conditions: dose microM 0.25-0.5, time 24.0 hrs. The gist of the method: (§2)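 Colony formation in 96-well plates seeded at 300 (MIA PaCa-2) or 600 (PANC-1) cells/well. Napabucasin, As2O3 or olaparib added 1 h before test compound; drugs on cells 24 h. Plates kept until controls were 80–90% confluent (7–9 days), then stained with 0.05% crystal violet and quantified. Synergy scored by HSA and Bliss models.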

For data set [4], the system named is MIA PaCa-2. Kind of data set: Inhibition of colony formation in human MIA PaCa-2 cells at 0.5 uM measured after 7 to 9 days in presence of iron chelator deferoxamine by crystal violet staining based assay. In kind it is functional, cell-based. The note with it: time day 7-9. The procedure, abridged:
as §1

The test system of data set [5] is MIA PaCa-2. Kind of data set: Inhibition of colony formation in human MIA PaCa-2 cells at 0.25 to 1 uM measured after 7 to 9 days in presence of caspase-dependent apoptosis inhibitor Z-VAD by crystal violet staining based assay. In kind it is functional, cell-based. The note with it: dose microM 0.25-1, time day 7-9. The gist of the method:
as §1

The nature of data set [6]: Drug metabolism in mouse plasma assessed as 6-[4-[(2R)-2-hydroxy-4-methyl-piperazin-1-yl]anilino]quinazoline-5,8-dione formation at 500 uM measured after 0.5 hrs by LC-MS/MS analysis. In kind it is ADME, cell-free. The gist of the method:
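Compound (500 μM DMSO stock, 1 μL per 500 μL) was incubated in pooled mouse plasma. Samples were taken at 0.5 h and metabolites identified by LC-MS/MS.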

In data set [7] the test system is MIA PaCa-2. Kind of data set: Down regulation of LRPPRC expression in human MIA PaCa-2 cells at 1.2 uM measured after 24 hrs by proteomics analysis. In kind it is functional, cell-based. The procedure, abridged:
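MIA PaCa-2 cells were treated with 1.2 μM compound or DMSO for 24 h and lysed in RIPA buffer. 75 μg protein per sample was run in duplicate by TMT10plex-labelled proteomics. Abundance ratio was taken as treatment over control. Changes of at least 1.5-fold at FDR < 0.05 were scored.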

Data set [8] concerns MIA PaCa-2. Briefly: Inhibition of colony formation in human MIA PaCa-2 cells at 0.4 to 0.8 uM measured after 7 to 9 days in presence of iron chelator deferasirox by crystal violet staining based assay. Conditions: dose microM 0.4-0.8, time day 7-9. In kind it is functional, cell-based. The procedure, abridged:
as §1

Data set [9] deals with MIA PaCa-2. Kind of data set: Inhibition of colony formation in human MIA PaCa-2 cells at 0.5 to 2 uM measured after 7 to 9 days in presence of N-acetylcysteine by crystal violet staining based assay. In kind it is functional, cell-based. The note with it: dose microM 0.5-2, time day 7-9. The gist of the method:
as §1

Data set [10] relates to PANC-1. Briefly: Induction of reactive oxygen species in human PANC-1 cells at 10 uM measured after 1 hr by CM-H2DCFDA dye based fluorescence assay. In kind it is functional, cell-based. The gist of the method:
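1.8 × 10⁴ cells per well were attached overnight, then loaded with 10 μM CM-H2DCFDA in HBSS for 40 min at 37 °C and washed. Compounds were added in HBSS. Fluorescence was read at Ex 483 / Em 530 nm. TBHP was the positive control. NAC at 3 mM was used where stated.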

Data set [11] concerns MIA PaCa-2. Briefly: Cytotoxicity against human MIA PaCa-2 cells measured after 72 hrs in presence of N-acetylcysteine by MTT assay. In kind it is functional, cell-based. The note with it: MIA PaCa-2, 72 h.
Data set [12] in a line: Plasma concentration in CD-1 mouse at 10 mg/kg, ip measured after 7 hrs by LC-MS/MS analysis. In kind it is ADME, organism-based. The procedure, abridged: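 CD-1 mice dosed IP at 10 mg/kg or PO at 20 mg/kg, n=2 per route. Blood taken with heparinized pipettes at 0.5, 2, 4 and 7 h and spun at 15,000 rpm for 10 min. Plasma stored at −80 °C, then measured by LC-MS/MS.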

For another data set, the system named is BXPC-3. Briefly: Cytotoxicity against human BXPC-3 cells measured after 72 hrs by MTT assay. In kind it is functional, cell-based. Conditions: BXPC-3, 72 h. The procedure, abridged:
(§3)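 Cells were kept in RPMI 1640 with 10% FBS at 37 °C, 5% CO₂, under 35 passages. Cells were seeded, attached overnight and treated with compound or DMSO for 72 h. MTT was added at 0.3 mg/mL for 3 h, then dissolved in DMSO and read as absorbance at 570 nm. IC50 was fitted from the curve. Values are mean ± sd of three independent experiments.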

Data set [13] deals with MIA PaCa-2. Kind of data set: Synergistic inhibition of colony formation in human MIA PaCa-2 cells at 0.25 uM measured after 24 hrs in presence of As2O3 by crystal violet staining based assay. In kind it is functional, cell-based. The gist of the method: as §2
The subject of data set [14] is MIA PaCa-2. Kind of data set: Inhibition of colony formation in human MIA PaCa-2 cells at 0.375 to 0.75 uM measured after 7 to 9 days in presence of GPX4 inhibitor RSL3 by crystal violet staining based assay. In kind it is functional, cell-based. Conditions: dose microM 0.375-0.75, time day 7-9. The gist of the method:
as §1

Data set [15] deals with PANC-1. Briefly: Cytotoxicity against human PANC-1 cells measured after 72 hrs by MTT assay. In kind it is functional, cell-based. The note with it: PANC-1, 72 h. The procedure, abridged: as §3
Data set [16] concerns PANC-1. Kind of data set: Down regulation of PNPT1 expression in human PANC-1 cells at 3 times IC50 measured after 1 to 24 hrs by proteomics analysis. The note with it: time hrs 1-24. In kind it is functional, cell-based.

With `CN1CCN(c2ccc(NC3=CC(=O)c4ncncc4C3=O)cc2)CC1`, the inhibition entry with MIA PaCa-2 [1], in the data set with MIA PaCa-2 [3], in the data set on MIA PaCa-2 [5] and in the data set on MIA PaCa-2 [13] was “Active” throughout. Also, the outcome in the data set with MIA PaCa-2 [2] and in the data set with PANC-1 [16] was inactive. In addition, the inhibition result in the data set on MIA PaCa-2 [4], in the data set with MIA PaCa-2 [8], in the data set with MIA PaCa-2 [9] and in the data set with MIA PaCa-2 [14] was “inactive” throughout. The Drug metabolism entry in data set [6] is reported as “Metabolite_Detected”. The outcome with MIA PaCa-2 [7] and with PANC-1 [10] was Active. Moreover, the IC50 is 1110 nM in the data set with MIA PaCa-2 [11], 900 nM in the data set with BXPC-3 and 340 nM with PANC-1 [15]. Further, in data set [12], the concentration at 7 h turned out to be 4.5 ng/mL.

These data come from ChEMBL document CHEMBL4725371, “A Novel Redox Modulator Induces a GPX4-Mediated Cell Death That Is Dependent on Iron and Reactive Oxygen Species” (J Med Chem, 2020).
